# High-throughput results (PubChem)
# TMEM16A act: activates or potentiates the mouse TMEM16A chloride channel | HEK293 TMEM16A/YFP-H148Q/I152L, iodide quench fluorescence; stronger effect = lower value | B-score at 10 µM | 340,000 tested, 0.3% active | AID 623877;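 active = fluorescence-ratio B-score plate-corrected deviation score at least 3 library SD below zero, with starting fluorescence score within 5 deviations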;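 also: channel opened by trigger with iodide after compound preincubation; score built on the fluorescence ratio of max minus min over baseline; more negative score means more quench and so TMEM16A activation or potentiation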
# Target sequence (Q8BHY3 whole entry, looked up): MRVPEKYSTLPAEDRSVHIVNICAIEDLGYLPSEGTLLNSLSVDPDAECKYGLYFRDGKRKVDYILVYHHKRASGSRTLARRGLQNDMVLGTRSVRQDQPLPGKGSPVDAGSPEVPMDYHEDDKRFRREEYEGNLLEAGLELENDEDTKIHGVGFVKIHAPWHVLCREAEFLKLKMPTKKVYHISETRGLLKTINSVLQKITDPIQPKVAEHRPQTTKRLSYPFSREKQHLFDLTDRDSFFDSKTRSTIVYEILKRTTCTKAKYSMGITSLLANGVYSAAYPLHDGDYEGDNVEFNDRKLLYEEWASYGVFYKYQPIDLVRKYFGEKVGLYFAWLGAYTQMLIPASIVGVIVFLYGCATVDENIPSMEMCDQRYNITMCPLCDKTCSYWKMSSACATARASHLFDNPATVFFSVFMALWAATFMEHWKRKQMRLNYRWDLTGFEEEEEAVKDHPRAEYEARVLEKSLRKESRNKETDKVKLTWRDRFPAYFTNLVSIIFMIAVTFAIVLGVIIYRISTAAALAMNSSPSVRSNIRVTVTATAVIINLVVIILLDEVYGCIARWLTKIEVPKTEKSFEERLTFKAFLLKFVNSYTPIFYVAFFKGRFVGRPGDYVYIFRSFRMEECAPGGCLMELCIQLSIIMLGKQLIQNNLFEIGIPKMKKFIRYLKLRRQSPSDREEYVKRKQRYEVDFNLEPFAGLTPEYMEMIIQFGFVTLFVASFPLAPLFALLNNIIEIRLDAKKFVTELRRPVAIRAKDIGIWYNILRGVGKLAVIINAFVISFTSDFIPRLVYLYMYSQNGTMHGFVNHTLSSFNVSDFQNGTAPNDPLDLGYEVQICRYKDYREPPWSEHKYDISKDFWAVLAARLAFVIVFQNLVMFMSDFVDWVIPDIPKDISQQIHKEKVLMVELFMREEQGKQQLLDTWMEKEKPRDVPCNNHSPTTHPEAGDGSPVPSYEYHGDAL
# TMEM16A inh: blocks the mouse calcium-activated chloride channel TMEM16A | HEK293 TMEM16A/YFP iodide influx fluorescence, ionomycin | normalized B-score (activity score, 25-100; higher = stronger inhibition) at 10 µM | 310,000 tested, 1.2% active | AID 588511;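 active = ratio plate-corrected score three or more library SD toward inhibition, starting fluorescence score within five deviations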;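 also: score derived from kinetic fluorescence span divided by baseline fluorescence per well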
# MC4R barr agon: human MC4R agonism via beta-arrestin; P32245; activation, % at 8.9 µM; U2OS MC4R beta-arrestin complementation, luminescence; percent of melanotan II response, DMSO zero; AID 540308; 360,000 tested, 0.98% active;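 active = activation above a per-plate cutoff, the mean activation of sample wells on that plate plus 3 SD, cut at about 8% in these data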
# MC4R antag cAMP: antagonists of human melanocortin 4 receptor (MC4R) | MC4R-expressing cells, MTII-stimulated cAMP, LANCE TR-FRET | 360,000 tested, 0.48% active | inhibition, % at 6.5 µM | P32245 | AID 540295;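 active = inhibition above its plate's cutoff, the mean of tested wells on that plate plus 3 SD, cut at about 29% in these data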;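 also: 0% = Melanotan II alone and 100% = Melanotan II plus saturating MCL0020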
#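 System: U2OS cells stably expressing human melanocortin 4 receptor (MC4R). Reagent: Melanotan II challenge after compound preincubation. Doses: 6.5 µM. Times: 30-min compound, 1-h challenge, 1-h detection, room temperature. Measured by: TR-FRET with Eu-cAMP and labeled anti-cAMP, 671 nm. Replicates: singlicate.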
# Beta apoptosis: blocks beta cell apoptosis | INS-1E cytokine-induced death, ATP luminescence, 48 h; percent of positive-control rescue, neutral wells zero | protection from apoptosis, % (test concentration not listed) | 300,000 tested, 0.8% active | AID 435005;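 active = Every replicate reaches about 75%, or at least half do and their mean reaches it too, limit read from the data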;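 also: 0% = cytokine-treated negative control wells and 100% = positive control rescue; higher means more ATP so stronger rescue from cytokine killing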
# CSC inhib: blocks cancer stem cells | cancer stem cell-like cells viability, luminescence | inhibition, % at 7.5 µM | 300,000 tested, 1.1% active; in the data active = inhibition above about 75%; tested in HMLE shEcad cells
# Active calls of the source: *; i = inactive; ? = inconclusive; . = no result given. Hits are enriched below; roughly 3.8% of the tested compounds scored in any of these assays.
SMILES,TMEM16A act,TMEM16A inh,MC4R barr agon,MC4R antag cAMP,Beta apoptosis,CSC inhib
CC(C)(C)c1ccc(C(=O)NCCC(=O)N2CCN(c3ncccn3)CC2)cc1,i,100*,3,13,-2,-8
Cc1ccc([C@H]2C[C@H](O)[C@@H](n3cc(-c4ccc(F)cc4)nn3)CN2CC2CCCCC2)cc1,.,.,1,5,.,.
CC(C)(C)C1CCC2(CC1)C(C#N)=C(SCC(=O)Nc1ccccc1)NC(=O)C2C#N (stereo unspecified),i,100*,3,4,45,66
Cc1cc(C(=O)NNc2ccc(F)cc2)no1,i,i,-1,2,-3,96*
CC(C)(C)n1nc2c(c1NC(=O)Cc1ccc([N+](=O)[O-])cc1)CS(=O)(=O)C2,i,i,-3,5,-9,-2
Oc1ccc(-c2nccs2)cc1,i,.,0,12,.,.
Cc1cc([N+](=O)[O-])nn1Cc1ccc(C(=O)N/N=C/c2ccc(O)cc2O)cc1,i,i,-2,6,98*,117*
COCOCCn1cc(CN2CCS(=O)(=O)N(Cc3ccc(-c4ccc(OC)c(OC)c4)cc3)C(C)C2=O)nn1 (stereo unspecified),.,.,1,15,.,.
CCN(CC)S(=O)(=O)c1ccc(C(=O)NC(=S)N2CCCCC2C)cc1 (stereo unspecified),.,.,-2,1,.,.
COc1cccc(/C=N/NC(=O)CN(C)S(=O)(=O)c2ccccc2)c1OC,i,.,2,-33,0,-9
CCOC(=O)Cn1nc(-c2ccccc2)c2cnc3ccc(CC)cc3c21,i,i,8.4*,23,4,-10
Cc1ccc(S(=O)(=O)NN(Cc2ccccc2)Cc2ccccc2)cc1,.,.,8.8*,0,.,.
O=C(COC(=O)c1cc(NS(=O)(=O)c2cccs2)ccc1O)Nc1ccccc1,i,i,0,3,-6,4
CC(C)[C@H](NS(=O)(=O)c1ccc(Cl)cc1)C(=O)OCC(=O)c1c(N)n(C)c(=O)n(C)c1=O,i,.,0,10,.,.
O=c1c(C(c2ccccc2)c2c(O)sc3ccccc3c2=O)c(O)sc2ccccc12,i,100*,0,5,-6,88*
Cc1cc(C)nc(NC(=O)/C=C/c2ccccc2Cl)n1,i,i,0,0,8,.
CC(C)OC(=O)c1ccc(Cn2nnc3ccccc3c2=O)cc1,i,100*,0,6,-5,-9
COc1cc(/C=N\NC(=O)c2ccc(-c3ccccc3)cc2)ccc1OCC(N)=O,i,i,26*,3,5,-5
CCOC(=O)N1CCC(NC(=O)C(Cc2ccccc2)NC(=O)C2CCCCC2)CC1 (stereo unspecified),i,i,0,3,-8,-13
CCN1CCN(Cc2ccc(NC(=O)c3ccc(C)c(NC(=O)c4ccnnc4)c3)cc2C(F)(F)F)CC1,i,i,0,6,-16,7
O=C(Nc1ccccc1)c1nnsc1S(=O)c1ccc(Cl)cc1 (stereo unspecified),-9.3*,i,-1,19,8,106*
CCCNC(=O)C1(C)CCN(C(=O)c2oc3ccccc3c2C)C1 (stereo unspecified),.,.,1,8,.,.
N=c1c2c(n(Cc3ccc([N+](=O)[O-])cc3)c3c1CCC3)CCCC2,i,i,-4,1,4,-2
CCC(C)(C)C1CCC2(CC1)NC(=O)N(CC(=O)NCCc1ccc(OC)c(OC)c1)C2=O (stereo unspecified),i,.,-1,0,-2,.
C=C1C(=O)OCC2C(C(=O)O)=CC3C(C)C(C)=CC123 (stereo unspecified),.,.,0,4,.,.
SMILES,TMEM16A act,TMEM16A inh,MC4R barr agon,MC4R antag cAMP,Beta apoptosis,CSC inhib
CC(=O)c1ccc(S(=O)(=O)N(C)CCCC(=O)NCc2ccc3c(c2)OCO3)cc1,-5.8*,.,0,20,.,.
O=C(N/N=C/c1sc2ccccc2c1O)c1ccccc1,i,i,0,-9,103*,35
COCCNC(=O)C1(C)CCN(C(=O)c2ccc3sccc3c2)C1 (stereo unspecified),.,.,-1,5,.,.
O=C(NCc1cccnc1)c1ccc(NC(=O)c2ccc([N+](=O)[O-])cc2)cc1,i,i,-1,-3,104*,-2
O=C(Nc1cccc(Cl)c1)c1nc[nH]c1C(=O)NCCCNC(=O)c1[nH]cnc1C(=O)Nc1cccc(Cl)c1,i,.,-2,4,-1,101*
COc1cccc(-c2cc3nc(-c4ccccc4)cc(N4CCCC(O)C4)n3n2)c1 (stereo unspecified),i,i,0,9,13,90*
COc1ccc(CCNC(=O)C(=O)NCC2CCCN2S(=O)(=O)c2ccccc2)cc1OC (stereo unspecified),i,25*,-2,-3,-4,10
CCOC(=O)c1sc(NC(=O)c2c(C)nn(Cc3ccccc3)c2C)cc1C,i,i,1,9,88*,.
CC[C@]1(C(=O)OC)[C@H]2C(=O)N(C)C(=O)[C@H]2[C@H]2CN=C(SCc3ccc(C#N)cc3)N21,.,.,1,-4,.,.
COc1ccc2c(c1)C=Cc1ccccc1O2,.,i,.,.,-5,20
CCCOc1ccc(/C=C/C(=O)Nc2ccc([N+](=O)[O-])cc2C)cc1OC,i,i,12*,7,1,-7
Cc1nn(-c2ccccc2)c(C)c1NC(=O)COc1ccc(Br)cc1Cl,i,25*,0,17,?,6
O=C(Nc1ccccc1)SC1CCCCC1,i,.,0,6,.,.
CN(C)c1c([N+](=O)[O-])ncn1C,-9.6*,i,1,7,-1,-2
Cc1ccc(C23CC4CC(CC(NC(=O)NCCN(C)C)(C4)C2)C3)cc1,i,i,2,16,-1,5
O=C(CCS(=O)(=O)c1ccccc1)N1CCN(c2ccc(F)cc2)CC1,i,i,-1,5,0,23
C#CCOCCOCCOCCNc1nc(N2CCN(C(=O)CCCCCCCCCCNC(=O)[C@@H](CCSC)n3cc(CCO)nn3)CC2)nc(N2CCN(C(=O)CCCCCCCCCCNC(=O)[C@H]([C@@H](C)CC)n3cc(CCCCCN)nn3)CC2)n1,.,100*,.,.,99*,-5
Cc1ccc(C(CC(=O)O)NC(=O)c2ccc(S(=O)(=O)N3CC(C)OC(C)C3)cc2)cc1 (stereo unspecified),i,.,-2,-5,-5,.
CN(C)CCCNc1cc(C(C)(C)C)nc2c(-c3ccc(Cl)cc3)cnn12,i,i,8.3*,0,21,107*
O=C(c1ccc(COc2ccc(Cl)cc2)o1)N1CCN(Cc2ccc3c(c2)OCO3)CC1,i,25*,2,11,3,29
Cc1cccc2c1-c1sc(C(=O)N3CCCCC3)cc1CO2,i,i,-1,10,3,.
